Paper PMC8607274 (Translational Oncology, 2021)

What was measured:
xenograft models = conditions: twice-daily, nude mice; cited from earlier work
[1] = Bioavailability study, plasma concentration by HPLC-UV; type: in vivo, Swiss albino mice
In short: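 Swiss albino mice, n = 2/group, single oral or i.p. dose: test compound 10 mg/kg b.wt, curcumin 20 mg/kg b.wt. Blood sampled at 5, 10, 15 min and 1, 3, 6, 12, 24 h. Plasma protein-precipitated with an equal volume of acetonitrile. HPLC-UV at 1 mL/min, room temperature, detection 312 nm (test compound) or 369 nm (curcumin). Calibration curve in mouse plasma, 1–100 µM. Mean per time point.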

tumor = conditions: cited from earlier work
[2] = system: various cancer cell lines; conditions: cited from earlier work
[3] = Toxicity in experimental animals; type: in vivo, Swiss albino mice
PA-1 cells = experiment: Cytotoxicity on ovarian cancer cells compared to curcumin; type: cell-based
A2780 cells [4] = experiment: Spectrometric ROS measurement; type: cell-based
In short: (§1)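 Plate-reader ROS: 20,000 cells/well plated; after 24 h washed in PBS. Incubated 1 h in PBS with 10 µM H2DCFDA plus various test-compound concentrations, with or without 20 mM NAC. Fluorescence read at ex 485/em 535. 200 µM H2O2 as positive control.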

[5] = system: Ehrlich ascites carcinoma (EAC) solid tumor; experiment: Antitumor activity in EAC solid tumor mice; type: in vivo, Swiss albino mice
In short: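 EAC cells maintained by intraperitoneal passage in mice every 7 days. Day-7 ascites cells were diluted in PBS, and 1 × 10^6 cells were injected subcutaneously into the thigh. On day 7, caliper-measured tumours were allocated to groups of equal mean size, 5 animals/group, repeated three times (n = 15). Groups: untreated control or test compound 10 mg/kg b.wt i.p. every alternate day. Tumour size and body weight were recorded every alternate day; V = (ab2)/2.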

A2780 cells [6] = experiment: JC-1 mitochondrial membrane potential assay; type: cell-based; conditions: 10, 50, 75 nM; 48 h
In short: (§2)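 After 48 h test-compound treatment, cells were harvested and resuspended in staining buffer containing JC-1, 20 min in the dark at 37 °C, 5% CO2. Then resuspended in fresh buffer; 10,000 events acquired by flow cytometry. Valinomycin as positive control.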

MCF7 = experiment: MTT assay of human breast cancer cell lines; type: cell-based; conditions: 48 hours
[7] = system: Ehrlich ascites carcinoma (EAC) solid tumor; experiment: Chemopreventive effect in EAC solid tumor mice; type: in vivo, Swiss albino mice
In short: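 Subcutaneous EAC thigh tumour model (1 × 10^6 cells). The treated group got 15 alternate-day doses of test compound (10 mg/kg b.wt) before tumour injection, none at inoculation, then 15 further doses after tumour injection. Compared with untreated controls, n = 5/group. Tumour volume was measured from day 7 after tumour injection, with body weight and physiological parameters. Two independent experiments.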

PA1 cells [8] = experiment: Cell cycle analysis; type: cell-based; conditions: 48 h
In short: (§3)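 Cells seeded at 1 × 10^5/well, then treated next day with 10, 50 or 75 nM for 48 h. PI (4 µg/ml) added for 5 min at RT. 10,000 events acquired by flow cytometry.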

PA1 cells [9] = experiment: Spectrometric ROS measurement; type: cell-based
In short: as §1

EAC tumor tissue = experiment: Histology; type: in vivo, Swiss albino mice; conditions: ST03 post-treatment
In short: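 Tumour and organs (kidney, liver, spleen) collected at study end and fixed; paraffin sections (10 µm) H&E-stained. PCNA IHC on 5 µm tumour sections: 3% H2O2 in PBS, antigen retrieval by boiling in 10 mM sodium citrate pH 6. Blocked with 5% goat serum/1% BSA for 30 min. Mouse anti-PCNA 1:100 (1 h RT or overnight 4 °C), biotinylated anti-mouse IgG 1:200, streptavidin-HRP 1:1000, DAB-H2O2.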

A2780 cells [10] = experiment: Real time PCR of mitochondrial OXPHOS genes; type: cell-based; conditions: 48 h
In short: (§4)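 Total RNA extracted from cells treated with various test-compound concentrations. 2 µg RNA reverse-transcribed to cDNA. qPCR run in triplicate with primers for ND2, CYTB and ATPase 6.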

PA1 cells [11] = experiment: JC-1 mitochondrial membrane potential assay; type: cell-based; conditions: 10, 50, 75 nM; 48 h
In short: as §2

[12] = system: human breast cancer cell lines (MDA-MB-231, MDA-MB-468, MCF7); experiment: MTT assay of human breast cancer cell lines; type: cell-based; conditions: 48 h, read-out: IC50 (cytotoxicity)
A2780 cells [13] = experiment: Intracellular ROS, H2DCFDA flow cytometry; type: cell-based; conditions: 75 nM
In short: (§5)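 Intracellular ROS: 1 × 10^5 cells per 35 mm dish exposed to test compound for 10, 20 and 30 min. Harvested, washed in PBS, stained with H2DCFDA for 30 min and analysed by flow cytometry. H2O2-treated cells as positive control. ROS taken as the histogram shift in median fluorescence intensity versus vehicle control.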

A2780 cells [14] = experiment: Immunoblotting of apoptosis-related proteins; type: cell-based
In short: (§6)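 Treated and control cells lysed in RIPA buffer with protease inhibitors; protein measured by Bradford. 40 µg resolved by SDS-PAGE and transferred to PVDF. Bands probed with antibodies, detected by enhanced chemiluminescence and quantified by densitometry.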

A2780 = experiment: Cytotoxicity on ovarian cancer cells compared to curcumin; type: cell-based
PA1 cells [15] = experiment: Immunoblotting of apoptosis-related proteins and MMP1; type: cell-based
In short: as §6

PA1 cells [16] = experiment: Real time PCR of mitochondrial OXPHOS genes; type: cell-based; conditions: 48 h
In short: as §4

Solubility in 0.6 N HCl = type: physicochemical
PA1 cells [17] = experiment: Transwell migration assay; type: cell-based; conditions: 40 nM, 48 h treatment, 5 h migration
In short: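 PA1 cells pretreated with various test-compound concentrations for 48 h, then 1 × 10^5 seeded into 8 µm-pore inserts in serum-free medium, complete medium below, 5 h. Inserts washed in PBS and fixed in 70% ethanol; non-migrated inner cells removed with cotton. Cells stained with 0.2% crystal violet, imaged and quantified by image analysis.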

PA1 cells [18] = experiment: Intracellular ROS, H2DCFDA flow cytometry; type: cell-based
In short: as §5

A2780 cells [19] = experiment: Cell cycle analysis; type: cell-based; conditions: 48 h
In short: as §3

PA1 cells [20] = experiment: Cell viability assay with ST03 and NAC; type: cell-based; conditions: 20 mM NAC, 20 nM ST03, 24 h
A2780 cells [21] = experiment: Cell viability assay with ST03 and NAC; type: cell-based; conditions: 20 mM NAC, 20 nM ST03, 24 h
[22] = Swiss albino, mouse, plasma, ip, 20 mg/kg
[23] = Swiss albino, mouse, plasma, po, 20 mg/kg
[24] = Swiss albino, mouse, plasma, ip, 10 mg/kg
[25] = Swiss albino, mouse, plasma, po, 10 mg/kg

## COc1cc(/C=C/C(=O)CC(=O)/C=C/c2ccc(O)c(OC)c2)ccc1O [curcumin, reference compound]
Xenograft models
  effective dosage in xenograft models: 50 mg/kg b.wt
[1]; [22]
  Cmax: 2.7 µM
  Tmax: 3 h
[1]; [23]
  Cmax: 13.7 µM
  Tmax: 0.25 h
tumor
  dosage with antitumor activity in vivo: 800 mg/kg of body weight
[2]
  potency range: ~10000 nM

## O=C1/C(=C/c2ccccc2)CN(C(=O)C(=O)N2C/C(=C\c3ccccc3)C(=O)/C(=C/c3ccccc3)C2)C/C1=C\c1ccccc1 [1,2-bis[(3E,5E)−3,5-dibenzylidene-4-oxo-1-piperidyl]ethane-1,2-dione, reference compound]
[2]; multiple cancer cell lines in vitro
  cytotoxic potency compared with curcumin: greater potency than the parent compound curcumin

## O=C1/C(=C/c2ccccc2Cl)CN(C(=O)C(=O)N2C/C(=C\c3ccccc3Cl)C(=O)/C(=C/c3ccccc3Cl)C2)C/C1=C\c1ccccc1Cl [ST03, 1,2-bis[(3E,5E)-3,5-bis[(2-chlorophenyl)methylene]-4-oxo-1-piperidyl]ethane-1,2-dione]
[1]; [24]
  Cmax: 98.4 µM
  Tmax: 8 h
[1]; [25]
  Cmax: 55.2 µM
  Tmax: 2 h
  half-life: 3 h
[1]; intraperitoneal
  presence in plasma until: > 12 h
[1]; oral
  presence in plasma until: > 12 h
[1]; oral, ST03 10 mg/kg, curcumin 20 mg/kg
  bioavailability compared to curcumin: ~14 fold
[1]; route not given
  detectable in plasma: up to 12 h
[3]; ST03 post-treatment
  histopathology of kidney, liver and spleen (H&E): no pathological changes
[3]; end of study
  RBC count: No significant change
  WBC count vs control group: increase in the number of WBCs
[3]; pre- and post-treatment animals, 10 mg/kg b.wt
  body weight: no notable weight reduction
[3]; serum, end of study
  ALT level: No significant change
  AST level: No significant change
  urea level: No significant change
PA-1 cells
  cytotoxicity on PA-1 compared with A2780: better cytotoxicity on PA-1 cells
  cytotoxicity relative to curcumin: 100 fold
A2780 cells [4]; 20 mM ST03 as printed, 20 nM
  time to peak ROS levels: 1 h
[5]; 10 mg/kg b.wt i.p.
  spleen size vs untreated animals: reduction in spleen size
[5]; 10 mg/kg b.wt i.p. every alternate day from day 7, 25 days
  tumor growth vs untreated control: significant reduction in tumor growth
[5]; 15 doses, tumor allograft
  dosage sufficient to inhibit tumor growth without adverse systemic toxicity: 10 mg/kg
A2780 cells [6]
  JC1 green population (mitochondrial damage): increase in the green population
MCF7
  IC50 rank among breast cancer cell lines: least IC50
[7]; 10 mg/kg b.wt
  pre and post-treatment compared with post-treatment alone: better results than post-treatment alone
[7]; pre-treatment with 15 alternate doses of 10 mg/kg b.wt, then post-treatment
  tumor growth vs controls: significant reduction in tumor growth
PA1 cells [8]; 50 nM
  cells accumulated at the sub G0/G1 stage: ~70%
PA1 cells [8]; 10, 50, 75 nM
  cell cycle arrest: no notable cell cycle arrest
PA1 cells [9]; 20 mM ST03 as printed, 20 nM
  time to peak ROS levels: 1 h
EAC tumor tissue
  proliferating cells (PCNA staining) in tumor: reduction in proliferating cells
  tumor cells in H&E stained tumor vs control tissue: significant reduction of tumor cells
EAC tumor tissue; western blot
  Bcl2 in tumor extract: up-regulation
A2780 cells [10]
  transcription of mitochondrially encoded OXPHOS genes (ND2, CYB, Atpase6): decrease in the transcription
PA1 cells [11]
  JC1 green population (mitochondrial damage): increase in the green population
[12]
  IC50: 166 to 301 nM
A2780 cells [13]
  time at which the histogram shifted (ROS production): 30 min
A2780 cells [14]
  p53 expression: upregulation
A2780 cells [14]; 40 nM
  Bax expression: increase
  Bcl2 expression: significant decrease
A2780 cells [14]; increasing concentrations
  Cytochrome C: increase
A2780
  cytotoxicity relative to curcumin: 100 fold
PA1 cells [15]
  p53 expression: upregulation
PA1 cells [15]; 40 nM
  Bax expression: increase
  Bcl2 expression: significant decrease
  MMP1 expression: significant decrease
PA1 cells [15]; increasing concentrations
  Cytochrome C: increase
PA1 cells [16]
  transcription of mitochondrially encoded OXPHOS genes (ND2, CYB, Atpase6): decrease in the transcription
Solubility in 0.6 N HCl
  solubility: completely soluble
PA1 cells [17]
  reduction in migration: 60%
PA1 cells [18]; 40 nM
  time at which ROS production was induced: 10 min
PA1 cells [18]; 50 nM
  time at which ROS production was induced: ≤ 10 min
[2]
  potency relative to curcumin: ~100 fold
  selectivity of toxicity, cancer cells vs normal cells: selectively induces toxicity in cancer cells compared to normal cells
A2780 cells [19]; 50 nM
  cells accumulated at the sub G0/G1 stage: ~60%
A2780 cells [19]; 10, 50, 75 nM
  cell cycle arrest: no notable cell cycle arrest

## CC(=O)N[C@@H](CS)C(=O)O [NAC, N-acetylcysteine, reference compound]
PA1 cells [20]
  cell death with ST03 in presence of NAC: decrease in cell death
A2780 cells [4]; 20 mM NAC with ST03
  effect of NAC on ST03 induced ROS: blocked ST03 induced increase in ROS
PA1 cells [9]; 20 mM NAC with ST03
  effect of NAC on ST03 induced ROS: blocked ST03 induced increase in ROS
A2780 cells [21]
  cell death with ST03 in presence of NAC: decrease in cell death
